Shown is part of a subset that was picked to be rich in hits.
Jurkat NFkB inh – inhibitors of induced NF-kB luciferase reporter, primary screen, TCR NF-kB activation inhibitor project, cell-based, luminescence, uHTS; inhibition, % at 4 µM; AID 435003, 2010; 330,000 tested, 0.53% active; Jurkat, PMA/ionomycin-induced NF-kB luciferase reporter; in the data active means inhibition above about 50%
CHOP UPR activ – activators of apoptotic CHOP UPR arm, primary screen, cell-based, CHO-CHOP luciferase reporter, luminescence, uHTS. UPR activation; percent of tunicamycin response over DMSO baseline. 330,000 tested, 0.34% active. activation, % at 10 µM;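 active means at 10 µM dose, activation of 40% or more, normalized to positive control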;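 further: 100% = tunicamycin at 10 µg/mL and 0% = DMSO alone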
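Evaluation: % reporter activation, DMSO baseline versus tunicamycin full activation; System: CHO-CHOP luciferase reporter cell line; Input: 500 cells/well; Incubation: 6 h compound treatment, 37 °C; Measured by: Steady-Glo luciferase luminescence; Dosing: one dose, 10 µM in 0.5% DMSO; Buffer or medium: F12 medium, 10% FBS; Benchmarks: positive tunicamycin 10 µg/mL, negative DMSO alone.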
CHOP inhibitor – inhibitors of CHOP promoter induction, primary screen, cell-based, unfolded protein response, luciferase reporter | 220,000 tested, 3.8% active | inhibition, % at 10 µM | CHO-K1 CHOP-promoter luciferase, tunicamycin-induced, 15-18 h | AID 2732, 2010;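 active means compounds that reduced the stress-induced luciferase reporter signal by more than about 70% of percent inhibition, limit read from the data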;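 further: 0% = tunicamycin plus vehicle and 100% = wells without tunicamycin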
XBP1 UPR activ – activators of adaptive XBP1 UPR arm, primary screen, cell-based, CHO-XBP1 luciferase reporter, luminescence, uHTS; activation, % at 20 µM; IRE1-XBP1 UPR activation; percent of tunicamycin response, DMSO as zero; 330,000 tested, 0.33% active;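 active means versus positive control, 20 µM dose yields 30% or more activation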;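 further: 100% = tunicamycin at 10 µg/mL and 0% = DMSO only wells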
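Material: CHO cell line with stable XBP1 luciferase reporter; buffer or medium: F12 medium containing 10% fetal bovine serum; compound: single point, 20 µM final compound, 1% DMSO; incubation: 6 h treatment, 37 °C; measured by: glow luminescence from Steady-Glo reagent; evaluation: activation, % of tunicamycin; control set: tunicamycin high, DMSO low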
697 NFkB inh – inhibitors of PMA/ionomycin-induced NF-kB reporter, 697 cells, primary screen, B-cell NF-kB inhibitor project, cell-based, luminescence, uHTS | 697 B-cell NF-kB luciferase reporter, 16 h | inhibition, % at 4 µM | 330,000 tested, 0.33% active | AID 435022, 2010; in the data active means inhibition above about 35%
CHOP inh conf – retest of CHOP induction inhibitors, confirmation, cell-based. 2,100 tested, 45% active. inhibition, % at 10 µM. CHO-CHOP promoter luciferase reporter, tunicamycin-induced, luminescence. shares compounds with CHOP inhibitor;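 active means mean of three repeat readings of reporter signal inhibition above a set limit, cut at about 70% in these data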;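 further: 0% = tunicamycin plus vehicle and 100% = wells lacking tunicamycin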
Active calls of the source: *; x = no result shown.

SMILES	Jurkat NFkB inh	CHOP UPR activ	CHOP inhibitor	XBP1 UPR activ	697 NFkB inh	CHOP inh conf
CCc1ccc(OCC(=O)NC(NC(=S)Nc2ccccc2)C(Cl)(Cl)Cl)cc1 (centres undefined)	-17.7	4.1	105.1*	0.3	-3.5	104.7*
CCCCC1=CC2=C(c3ccco3)C(=O)C(C)(OC(=O)c3ccc(OC)cc3)C(=O)C2=CN1c1ccccc1 (centres undefined)	4.3	0.6	103.8*	-0.7	5.1	-64.3
COc1ccccc1NC(=O)CCCCCN1C(=O)c2cccc([N+](=O)[O-])c2C1=O	3.9	-0.2	x	-0.1	9.4	x
COc1ccc(Nc2sc(C(=O)Nc3cccc(Cl)c3)c(N)c2C(=O)Nc2ccccc2OC)cc1	x	x	15.8	x	x	x
Clc1nssc1=Nc1ccc(Br)cc1	x	x	106.4*	x	x	130.8*
O=c1c2ccccc2nc2n1CCC2	0.1	-1.0	36.4	1.2	-21.4	x
COc1ccc(/C=N/n2cnnc2SCc2ccccc2)cc1	2.8	-0.9	38.9	-2.7	6.2	x
FC(F)(F)c1cccc(/C=N/NC(=S)NC2CCCCC2)c1	-5.5	2.6	23.4	-0.2	-35.5	x
COC/C=C/C1=CC2=CC(=O)C(C)(OC(=O)C3CCCC3)C(=O)C2=CO1 (centres undefined)	22.4	1.5	99.1*	0.9	10.0	9.2
COc1ccc(N2C(=O)CC(Sc3nnnn3-c3ccc(F)cc3)C2=O)cc1 (centres undefined)	13.4	3.8	106.6*	-8.0	-22.0	134.1*
Cc1cc(C(C)(C)C)oc1C(=O)N1CCN(C(=O)c2oc(C(C)(C)C)cc2C)CC1	x	x	104.8*	x	x	115.0*
CC(=O)c1cccc(NC(=O)c2cc(-c3cccs3)on2)c1	-78.5	5.4	x	0.3	0.9	x
Cc1nn(-c2ccccc2)c(C)c1/C=N/n1c(-c2ccc(Cl)cc2)n[nH]c1=S	8.3	0.2	103.0*	8.9	17.9	47.7
Cc1cc(N2CCC(C)CC2)nc(-c2ccccc2O)n1	3.5	0.0	11.3	0.5	7.8	x
O=C(/C=C/Nc1ccc(F)c(F)c1)c1ccc(Br)cc1	-126.0	6.5	-11.8	1.4	-138.8	x
O=C(/C=C/c1ccccc1)NC(NC(=S)Nc1ccc(Cl)cc1)C(Cl)(Cl)Cl (centres undefined)	13.0	25.7	108.6*	26.7	3.3	60.3
CC(=O)Nc1ccc(-c2nnc(SCC(=O)Nc3ccc4c(c3)oc3ccccc34)n2C)cc1	-24.0	2.0	29.1	-0.2	-81.4	x
CCc1ccc(OCC(=O)NC(NC(=S)Nc2ccccc2OC)C(Cl)(Cl)Cl)cc1 (centres undefined)	-2.4	0.1	8.5	-0.2	-0.9	x
Cc1sc2ncnc(N=Nc3c(O)[nH]c4ccccc34)c2c1C	-27.3	13.8	-5.1	7.9	-31.2	x
CCCCOP(=O)(OCCCC)C1(NS(=O)(=O)c2ccccc2)C=CC(=O)c2ccccc21 (centres undefined)	2.9	0.9	96.1*	-1.4	15.7	63.3
Nc1cccc2c1C(=O)N(C(=O)/C=C/c1cccc(F)c1)C2=O	15.2	13.6	103.4*	2.9	12.8	127.0*
CCCCCCC(=O)Nc1ccc(C(=O)N/N=C/c2cccnc2)cc1	-13.1	-0.1	53.8	0.4	-79.4	x
Brc1ccc2[nH]c3c(c2c1)CCC3	-25.1	0.9	-0.5	0.5	-93.8	x
CCOc1ccc(N(CC(=O)Nc2cccc(Cl)c2)S(=O)(=O)c2c(C)noc2C)cc1	6.7	0.1	107.5*	-5.7	-1.8	80.9*
OC(c1cccc(OCc2ccccc2)c1)c1nnc(-c2ccccc2)o1 (centres undefined)	1.1	1.6	111.0*	0.6	-22.6	106.0*
SMILES	Jurkat NFkB inh	CHOP UPR activ	CHOP inhibitor	XBP1 UPR activ	697 NFkB inh	CHOP inh conf
CC(Oc1cc2oc(=O)cc(-c3ccccc3)c2cc1Cl)C(=O)NCC1CCC(C(=O)O)CC1 (centres undefined)	-9.8	0.6	x	-0.8	14.6	x
O=C(CCn1c(=O)[nH]c2ccsc2c1=O)Nc1ccc(F)c(F)c1	3.1	1.5	-3.9	1.4	-30.8	x
COC(=O)c1sc(NC(=O)c2c(C)noc2C)nc1C	-1.6	-1.8	x	-1.7	7.8	x
CCSC1=NC2(CCCCC2)Nc2sc3c(c21)CCCC3	0.8	3.7	105.1*	1.7	5.8	4.0
O=C(O)c1cc2c(ccc3ccccc32)o1	2.0	-0.3	-19.1	-1.1	13.2	x
CCCc1ccc(O)c(N=Cc2cc(Br)cc(OCC)c2O)c1	13.9	-0.1	97.2*	-1.6	-13.4	109.7*
C[C@H](NC(=O)OC(C)(C)C)C(=O)N/N=C/C1=Cc2ccccc2OC1	4.0	-0.9	13.4	-2.2	8.9	x
N/C(=N\OC(=O)c1ccccc1Cl)c1ccncc1	-92.5	2.6	6.2	3.4	-87.0	x
CN(C)CCNC=C(C(=O)Nc1ccc(Cl)cc1Cl)C(=O)Nc1ccc(Cl)cc1Cl	14.0	6.0	99.0*	29.5	6.0	26.4
NC(=O)CCC(NC(=O)c1ccc(Cl)cc1)C(=O)O (centres undefined)	14.7	1.4	13.8	3.0	13.7	x
CC1(c2ccccc2)CC(C)(C)n2c(O)c(C3=NC(=S)NC3=O)c3cccc1c32 (centres undefined)	-9.3	1.9	103.9*	19.1	-32.4	109.4*
CCCCn1c(NS(=O)(=O)c2ccc(C)cc2)c(S(=O)(=O)c2ccccc2)c2nc3ccccc3nc21	x	x	104.2*	x	x	88.7*
O=C(Nc1ccccc1Sc1ccccc1)c1ccccc1	-0.1	0.5	91.6*	1.7	-1.7	x
O=C(Nc1cccc(-c2nc3ncccc3o2)c1)c1sc2ccccc2c1Cl	-4.9	0.4	103.6*	1.2	1.9	103.4*
COc1ccccc1/C=N/OCc1cc(C(C)=O)ccc1OC	-7.8	0.8	x	-1.3	-16.8	x
Cc1cccc(NC(=S)NC(NC(=O)OCc2ccccc2)C(Cl)(Cl)Cl)c1 (centres undefined)	-5.4	1.6	106.3*	-3.9	1.4	103.1*
Cc1ccc(C(=O)NN2C(=O)/C(=C/c3cn(C)c4ccccc34)SC2=S)cc1	x	x	25.7	x	x	x

Bioassay records deposited in PubChem BioAssay by several laboratories.
